# In ChEMBL document CHEMBL1146033, “Synthesis, calpain inhibitory activity, and cytotoxicity of P2-substituted proline and thiaproline peptidyl aldehydes and peptidyl alpha-ketoamides” (J Med Chem, 2006):
# What was measured:
# PC-3 = experiment: Antiproliferative activity against human PC3 cell line by MTT assay; type: functional
# Procedure, shortened: (§1)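 Cells seeded at 2000 to 15000 per well, exposed to drug at 1 to 100 µM for 96 h at 37 °C, 5% CO2; untreated wells as negative control. MTT (5 mg/mL) added for final 2-4 h, formazan dissolved in DMSO, absorbance at 595 nm. GI50 (50% reduction in living cells vs untreated) from nonlinear regression of % survival against concentration.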
# HeLa = experiment: Antiproliferative activity against human HeLa cell line by MTT assay; type: functional; procedure, shortened: as §1
# [1] = target: T1, Calpain-1 catalytic subunit (Sus scrofa, UniProt P35750); experiment: Inhibition of porcine erythrocyte mu calpain
# T1 sequence (P35750 whole entry): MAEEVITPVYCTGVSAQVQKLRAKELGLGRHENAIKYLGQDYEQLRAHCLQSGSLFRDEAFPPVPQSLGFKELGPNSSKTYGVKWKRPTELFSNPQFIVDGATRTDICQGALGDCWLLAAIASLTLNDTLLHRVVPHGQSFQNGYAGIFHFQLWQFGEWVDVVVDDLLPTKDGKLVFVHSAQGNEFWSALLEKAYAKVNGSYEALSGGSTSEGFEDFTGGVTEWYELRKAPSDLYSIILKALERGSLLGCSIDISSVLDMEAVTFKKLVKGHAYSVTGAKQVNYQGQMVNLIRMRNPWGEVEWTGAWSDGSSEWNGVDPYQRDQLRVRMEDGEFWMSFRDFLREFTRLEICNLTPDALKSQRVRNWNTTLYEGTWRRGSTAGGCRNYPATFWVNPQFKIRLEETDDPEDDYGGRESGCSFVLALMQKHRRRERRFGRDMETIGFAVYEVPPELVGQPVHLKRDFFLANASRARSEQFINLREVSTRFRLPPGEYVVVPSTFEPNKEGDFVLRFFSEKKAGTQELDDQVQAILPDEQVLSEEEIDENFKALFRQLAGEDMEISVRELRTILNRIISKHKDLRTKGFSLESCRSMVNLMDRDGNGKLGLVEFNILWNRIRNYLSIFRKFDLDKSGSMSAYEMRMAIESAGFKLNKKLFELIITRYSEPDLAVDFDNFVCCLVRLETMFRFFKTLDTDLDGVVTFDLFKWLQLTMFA
# Procedure, shortened: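 µ-Calpain (1 µg, porcine erythrocyte) in 50 mM Tris HCl pH 7.4, 50 mM NaCl, 10 mM DTT, 1 mM EDTA, 1 mM EGTA, 5 mM CaCl2, fluorogenic Suc-Leu-Tyr-AMC at 0.2 or 1.0 mM, varying inhibitor in DMSO (2% total). Ki from Dixon plots (1/v vs I) of triplicate-averaged data, intersecting lines r ≥ 0.95.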
# DU-145 = experiment: Antiproliferative activity against human DU145 cell line by MTT assay; type: functional; procedure, shortened: as §1
# Cathepsin B = Cathepsin B (Homo sapiens, UniProt P07858); experiment: Inhibition of human liver cathepsin B
# Procedure, shortened: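 Human liver cathepsin B (1 nM) in 50 mM NaOAc pH 6.0, 1 mM EDTA, 0.5 mM DTT, with Z-Arg-Arg-AMC at 50 or 250 µM and varying inhibitor in DMSO (2% total). Ki from Dixon plots of triplicate-averaged data, intersecting lines r ≥ 0.95; selectivity ratio = cathepsin B Ki / µ-calpain Ki.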
# [2] = Selectivity ratio, Ki for human cathepsin B/Ki for porcine mu calpain
# Daudi = experiment: Antiproliferative activity against human Daudi cell line by MTT assay; type: functional; procedure, shortened: as §1
# Jurkat [3] = experiment: Antiproliferative activity against human Jurkat cell line by MTT assay; type: functional; procedure, shortened: as §1
# Jurkat [4] = experiment: Inhibition of calpain-mediated production of spectrin breakdown products in Jurkat cells at 20 uM; type: functional, Homo sapiens; set-up: scale not given: the % may be the effect or the level left
# Procedure, shortened: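 Jurkat cells washed in HEPES-buffered saline, preincubated 10 min with inhibitor at 20 µM, then ionomycin (20 µM final) and Ca2+ (5 mM final) added; 60 min at 37 °C. Lysates resolved by SDS-PAGE, immunoblotted for α-spectrin and β-actin, chemiluminescence. 145/150-kDa spectrin breakdown doublet quantified by densitometry, normalized to β-actin.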
SMILES,GI50 (PC-3),GI50 (HeLa),Ki [1],GI50 (DU-145),Ki (Cathepsin B),Selectivity ratio [2],GI50 (Daudi),GI50 (Jurkat [3]),Activity (Jurkat [4])
O=CC(Cc1ccccc1)NC(=O)[C@H]1CCCN1S(=O)(=O)c1ccc([N+](=O)[O-])cc1 (stereo not given in full),49.3 µM,40.4 µM,0.02 µM,42.4 µM,3.75 µM,188,32.5 µM,33.8 µM,22.8%
Cc1ccc(S(=O)(=O)N2CCC[C@@H]2C(=O)NC(C=O)Cc2ccccc2)cc1 (stereo not given in full),40.1 µM,48.9 µM,0.081 µM,45.2 µM,12.1 µM,151,16.7 µM,17.6 µM,
Cc1ccc(S(=O)(=O)N2CCC[C@@H]2C(=O)NC(Cc2ccccc2)C(=O)C(=O)NCCc2ccccc2)cc1 (mixture of isomers),20.8 µM,22.9 µM,0.85 µM,22.6 µM,6.9 µM,8.12,19.6 µM,21.9 µM,
O=CC(Cc1ccccc1)NC(=O)[C@H]1CCCN1S(=O)(=O)c1cccc([N+](=O)[O-])c1 (mixture of isomers),,,0.256 µM,,5.45 µM,21.3,,,
Cc1ccc(S(=O)(=O)N2CSC[C@@H]2C(=O)NC(C=O)Cc2ccccc2)cc1 (stereo not given in full),5.17 µM,4.37 µM,0.07 µM,6 µM,0.119 µM,1.7,2.17 µM,3.21 µM,82.4%
COc1ccc(S(=O)(=O)N2CCC[C@@H]2C(=O)NC(C=O)Cc2ccccc2)cc1 (mixture of isomers),19.7 µM,38.5 µM,0.037 µM,63.2 µM,1.48 µM,40,35.3 µM,25.4 µM,
COc1ccc(S(=O)(=O)N2CCC[C@@H]2C(=O)NC(Cc2ccccc2)C(=O)C(=O)NCCc2ccccc2)cc1 (mixture of isomers),14.6 µM,31.4 µM,0.45 µM,30 µM,2.59 µM,5.7,22.4 µM,23.8 µM,
O=CC(Cc1ccccc1)NC(=O)[C@H]1CCCN1S(=O)(=O)c1ccc(Cl)cc1 (mixture of isomers),,,0.141 µM,,5.4 µM,38.2,,,
CCCCS(=O)(=O)N1CCC[C@@H]1C(=O)NC(C=O)Cc1ccccc1 (mixture of isomers),,,0.313 µM,,1.48 µM,4.72,,,
O=CC(Cc1ccccc1)NC(=O)[C@H]1CCCN1S(=O)(=O)c1ccc(F)cc1 (mixture of isomers),27.1 µM,27.4 µM,0.386 µM,24.8 µM,6.99 µM,18.1,24.8 µM,24.2 µM,
O=CC(Cc1ccccc1)NC(=O)[C@H]1CSCN1S(=O)(=O)c1ccc(Br)cc1 (mixture of isomers),,,0.074 µM,,0.09 µM,1.21,,,

# Second part, led by results:
GI50 (PC-3),GI50 (HeLa),Ki [1],GI50 (DU-145),Ki (Cathepsin B),Selectivity ratio [2],GI50 (Daudi),GI50 (Jurkat [3]),SMILES,Activity (Jurkat [4])
27.8 µM,27.6 µM,0.28 µM,31.8 µM,12.1 µM,18.1,23.1 µM,21.3 µM,O=C(NCCc1ccccc1)C(=O)C(Cc1ccccc1)NC(=O)[C@H]1CCCN1S(=O)(=O)c1ccc([N+](=O)[O-])cc1 (mixture of isomers),
7.04 µM,7.12 µM,0.11 µM,6.22 µM,0.34 µM,3.09,3.54 µM,6.13 µM,O=CC(Cc1ccccc1)NC(=O)[C@H]1CSCN1S(=O)(=O)c1ccc(F)cc1 (mixture of isomers),
,,0.128 µM,,4.42 µM,34.5,,,O=CC(Cc1ccccc1)NC(=O)[C@H]1CCCN1S(=O)(=O)c1ccc(Br)cc1 (mixture of isomers),
,,0.836 µM,,3.5 µM,1.19,,,CC(C)S(=O)(=O)N1CCC[C@@H]1C(=O)NC(C=O)Cc1ccccc1 (mixture of isomers),
,,0.424 µM,,4.61 µM,10.9,,,O=CC(Cc1ccccc1)NC(=O)[C@H]1CCCN1S(=O)(=O)c1ccccc1[N+](=O)[O-] (mixture of isomers),
6.38 µM,5.42 µM,0.042 µM,6.29 µM,0.11 µM,2.61,4.48 µM,5.97 µM,O=CC(Cc1ccccc1)NC(=O)[C@H]1CSCN1S(=O)(=O)c1ccc(I)cc1 (mixture of isomers),
,,0.09 µM,,0.23 µM,2.5,,,O=CC(Cc1ccccc1)NC(=O)[C@H]1CSCN1S(=O)(=O)c1ccc(Cl)cc1 (mixture of isomers),
,,0.196 µM,,2.47 µM,13,,,O=CC(Cc1ccccc1)NC(=O)[C@H]1CCCN1S(=O)(=O)c1ccccc1 (mixture of isomers),
,,0.191 µM,,2.54 µM,13,,,O=CC(Cc1ccccc1)NC(=O)[C@H]1CCCN1S(=O)(=O)c1cccc2ccccc12 (mixture of isomers),
,,0.033 µM,,4.18 µM,131,,,O=CC(Cc1ccccc1)NC(=O)[C@H]1CCCN1S(=O)(=O)c1ccc(I)cc1 (mixture of isomers),
